Calls of active or inactive are those of the source. The rule behind the calls is not given here.
Legend:
Type in all cases: nucleic-acid assay
Nucleic Acid [1] = test: Binding affinity to r-(CGCUGGGCGUUAAUCAAAGAGGCGAAC)-RNA assessed as melting temperature at 1.5 uM by UV-visible spectrophotometry
Procedure, shortened: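 Each strand at 1.5 µM: ODN plus complementary 27-mer RNA in 100 mM NaCl, 50 mM MES pH 5. Samples were heated at 85 °C for 10 min and cooled slowly. Melting curves were recorded at 260 nm while warming 20 to 80 °C at 1.0 °C/min to obtain Tm.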

Nucleic Acid [2] = test: Binding affinity to FAM-tagged r-(CAAGCGGAGAAAYUAAUUGCGGGUCGC)-RNA assessed as crosslinking at 10 uM by alkylation method
Procedure, shortened: (§1)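 Reactive ODN at 10 µM with 1 µM FAM-labeled target DNA or RNA in 100 mM NaCl, 50 mM MES pH 5 plus RNase OUT, mixed at 0 °C and then incubated at 37 °C. Reactions were stopped at set times with formamide/EDTA/bromophenol blue buffer. Products were resolved on 15% denaturing polyacrylamide gel with 7 M urea, and FAM band intensities were quantified to give crosslinking yield.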

Nucleic Acid [3] = test: Binding affinity to FAM-tagged r-(GAAAYAAGAGGAAAGA)-RNA assessed as crosslinking at 10 uM by alkylation method; procedure, shortened: as §1
Nucleic Acid [4] = test: Binding affinity to FAM-tagged d-(GAAAYAAGAGGAAAGA)-DNA assessed as crosslinking at 10 uM by alkylation method; procedure, shortened: as §1

Compound	Tm (Nucleic Acid [1]) [°C]	Activity (Nucleic Acid [2])	Activity (Nucleic Acid [3])	Activity (Nucleic Acid [4])
CSCCc1nc(N)nc2c1ncn2CC[C@H]1C[C@H](OP(=O)(O)OC[C@H]2O[C@@H](n3cnc4c(N)ncnc43)[C@H](O)[C@@H]2OP(=O)(O)OC[C@H]2O[C@@H](n3cc(C)c(=O)[nH]c3=O)C[C@@H]2OP(=O)(O)OC[C@H]2O[C@@H](n3cc(C)c(=O)[nH]c3=O)C[C@@H]2OP(=O)(O)OC[C@H]2O[C@@H](n3cnc4c(N)ncnc43)[C@H](O)[C@@H]2OP(=O)(O)OC[C@H]2O[C@@H](n3cnc4c(N)ncnc43)[C@H](O)[C@@H]2OP(=O)(O)OC[C@H]2O[C@@H](n3ccc(N)nc3=O)[C@H](O)[C@@H]2OP(=O)(O)OC[C@H]2O[C@@H](n3cnc4c(=O)[nH]c(N)nc43)[C@H](O)[C@@H]2OP(=O)(O)OC[C@H]2O[C@@H](n3ccc(N)nc3=O)[C@H](O)[C@@H]2OP(=O)(O)OC[C@H]2O[C@@H](n3ccc(N)nc3=O)[C@H](O)[C@@H]2OP(=O)(O)O)[C@@H](COP(=O)(O)O[C@H]2C[C@H](n3cc(C)c(=O)[nH]c3=O)O[C@@H]2COP(=O)(O)O[C@H]2C[C@H](n3cc(C)c(=O)[nH]c3=O)O[C@@H]2COP(=O)(O)O[C@H]2C[C@H](n3cc(C)c(=O)[nH]c3=O)O[C@@H]2COP(=O)(O)O[C@H]2[C@@H](O)[C@H](n3ccc(N)nc3=O)O[C@@H]2COP(=O)(O)O[C@H]2C[C@H](n3cc(C)c(=O)[nH]c3=O)O[C@@H]2COP(=O)(O)O[C@H]2[C@@H](O)[C@H](n3ccc(N)nc3=O)O[C@@H]2COP(=O)(O)O[C@H]2[C@@H](O)[C@H](n3ccc(N)nc3=O)O[C@@H]2COP(=O)(O)O[C@H]2[C@@H](O)[C@H](n3cnc4c(=O)[nH]c(N)nc43)O[C@@H]2COP(=O)(O)O[C@H]2[C@@H](O)[C@H](n3ccc(N)nc3=O)O[C@@H]2COP(=O)(O)O[C@H]2C[C@H](n3cc(C)c(=O)[nH]c3=O)O[C@@H]2COP(=O)(O)O[C@H]2C[C@H](n3cc(C)c(=O)[nH]c3=O)O[C@@H]2CO)O1	50.4	Active		
CSCCc1nc(N)nc2c1ncn2CCCC[C@H]1C[C@H](OP(=O)(O)OC[C@H]2O[C@@H](n3cc(C)c(=O)[nH]c3=O)C[C@@H]2OP(=O)(O)OC[C@H]2O[C@@H](n3cc(C)c(=O)[nH]c3=O)C[C@@H]2OP(=O)(O)OC[C@H]2O[C@@H](n3ccc(N)nc3=O)[C@H](O)[C@@H]2OP(=O)(O)OC[C@H]2O[C@@H](n3cc(C)c(=O)[nH]c3=O)C[C@@H]2OP(=O)(O)OC[C@H]2O[C@@H](n3ccc(N)nc3=O)[C@H](O)[C@@H]2OP(=O)(O)OC[C@H]2O[C@@H](n3ccc(N)nc3=O)[C@H](O)[C@@H]2OP(=O)(O)OC[C@H]2O[C@@H](n3cc(C)c(=O)[nH]c3=O)C[C@@H]2OP(=O)(O)OC[C@H]2O[C@@H](n3cc(C)c(=O)[nH]c3=O)C[C@@H]2OP(=O)(O)OC[C@H]2O[C@@H](n3cc(C)c(=O)[nH]c3=O)C[C@@H]2OP(=O)(O)OC[C@H]2O[C@@H](n3ccc(N)nc3=O)[C@H](O)[C@@H]2OP(=O)(O)OC[C@H]2O[C@@H](n3cc(C)c(=O)[nH]c3=O)C[C@@H]2OP(=O)(O)O)[C@@H](COP(=O)(O)O[C@H]2C[C@H](n3cc(C)c(=O)[nH]c3=O)O[C@@H]2COP(=O)(O)O[C@H]2C[C@H](n3cc(C)c(=O)[nH]c3=O)O[C@@H]2COP(=O)(O)O[C@H]2C[C@H](n3cc(C)c(=O)[nH]c3=O)O[C@@H]2COP(=O)(O)O[C@H]2[C@@H](O)[C@H](n3ccc(N)nc3=O)O[C@@H]2CO)O1			inactive	inactive
CSCCc1nc(N)nc2c1ncn2[C@H]1C[C@H](OP(=O)(O)OC[C@H]2O[C@@H](n3cnc4c(N)ncnc43)[C@H](O)[C@@H]2OP(=O)(O)OC[C@H]2O[C@@H](n3cc(C)c(=O)[nH]c3=O)C[C@@H]2OP(=O)(O)OC[C@H]2O[C@@H](n3cc(C)c(=O)[nH]c3=O)C[C@@H]2OP(=O)(O)OC[C@H]2O[C@@H](n3cnc4c(N)ncnc43)[C@H](O)[C@@H]2OP(=O)(O)OC[C@H]2O[C@@H](n3cnc4c(N)ncnc43)[C@H](O)[C@@H]2OP(=O)(O)OC[C@H]2O[C@@H](n3ccc(N)nc3=O)[C@H](O)[C@@H]2OP(=O)(O)OC[C@H]2O[C@@H](n3cnc4c(=O)[nH]c(N)nc43)[C@H](O)[C@@H]2OP(=O)(O)OC[C@H]2O[C@@H](n3ccc(N)nc3=O)[C@H](O)[C@@H]2OP(=O)(O)OC[C@H]2O[C@@H](n3ccc(N)nc3=O)[C@H](O)[C@@H]2OP(=O)(O)O)[C@@H](COP(=O)(O)O[C@H]2C[C@H](n3cc(C)c(=O)[nH]c3=O)O[C@@H]2COP(=O)(O)O[C@H]2C[C@H](n3cc(C)c(=O)[nH]c3=O)O[C@@H]2COP(=O)(O)O[C@H]2C[C@H](n3cc(C)c(=O)[nH]c3=O)O[C@@H]2COP(=O)(O)O[C@H]2[C@@H](O)[C@H](n3ccc(N)nc3=O)O[C@@H]2COP(=O)(O)O[C@H]2C[C@H](n3cc(C)c(=O)[nH]c3=O)O[C@@H]2COP(=O)(O)O[C@H]2[C@@H](O)[C@H](n3ccc(N)nc3=O)O[C@@H]2COP(=O)(O)O[C@H]2[C@@H](O)[C@H](n3ccc(N)nc3=O)O[C@@H]2COP(=O)(O)O[C@H]2[C@@H](O)[C@H](n3cnc4c(=O)[nH]c(N)nc43)O[C@@H]2COP(=O)(O)O[C@H]2[C@@H](O)[C@H](n3ccc(N)nc3=O)O[C@@H]2COP(=O)(O)O[C@H]2C[C@H](n3cc(C)c(=O)[nH]c3=O)O[C@@H]2COP(=O)(O)O[C@H]2C[C@H](n3cc(C)c(=O)[nH]c3=O)O[C@@H]2CO)O1	49.4	Active		
CSCCc1nc(N)nc2c1ncn2[C@H]1C[C@H](OP(=O)(O)OC[C@H]2O[C@@H](n3cc(C)c(=O)[nH]c3=O)C[C@@H]2OP(=O)(O)OC[C@H]2O[C@@H](n3cc(C)c(=O)[nH]c3=O)C[C@@H]2OP(=O)(O)OC[C@H]2O[C@@H](n3ccc(N)nc3=O)[C@H](O)[C@@H]2OP(=O)(O)OC[C@H]2O[C@@H](n3cc(C)c(=O)[nH]c3=O)C[C@@H]2OP(=O)(O)OC[C@H]2O[C@@H](n3ccc(N)nc3=O)[C@H](O)[C@@H]2OP(=O)(O)OC[C@H]2O[C@@H](n3ccc(N)nc3=O)[C@H](O)[C@@H]2OP(=O)(O)OC[C@H]2O[C@@H](n3cc(C)c(=O)[nH]c3=O)C[C@@H]2OP(=O)(O)OC[C@H]2O[C@@H](n3cc(C)c(=O)[nH]c3=O)C[C@@H]2OP(=O)(O)OC[C@H]2O[C@@H](n3cc(C)c(=O)[nH]c3=O)C[C@@H]2OP(=O)(O)OC[C@H]2O[C@@H](n3ccc(N)nc3=O)[C@H](O)[C@@H]2OP(=O)(O)OC[C@H]2O[C@@H](n3cc(C)c(=O)[nH]c3=O)C[C@@H]2OP(=O)(O)O)[C@@H](COP(=O)(O)O[C@H]2C[C@H](n3cc(C)c(=O)[nH]c3=O)O[C@@H]2COP(=O)(O)O[C@H]2C[C@H](n3cc(C)c(=O)[nH]c3=O)O[C@@H]2COP(=O)(O)O[C@H]2C[C@H](n3cc(C)c(=O)[nH]c3=O)O[C@@H]2COP(=O)(O)O[C@H]2[C@@H](O)[C@H](n3ccc(N)nc3=O)O[C@@H]2CO)O1			inactive	inactive
Cc1cn([C@H]2C[C@H](OP(=O)(O)OC[C@H]3O[C@@H](n4cc(C)c(=O)[nH]c4=O)C[C@@H]3OP(=O)(O)OC[C@H]3O[C@@H](n4ccc(N)nc4=O)[C@H](O)[C@@H]3OP(=O)(O)OC[C@H]3O[C@@H](n4cnc5c(=O)[nH]c(N)nc54)[C@H](O)[C@@H]3OP(=O)(O)OC[C@H]3O[C@@H](n4ccc(N)nc4=O)[C@H](O)[C@@H]3OP(=O)(O)OC[C@H]3O[C@@H](n4ccc(N)nc4=O)[C@H](O)[C@@H]3OP(=O)(O)OC[C@H]3O[C@@H](n4cc(C)c(=O)[nH]c4=O)C[C@@H]3OP(=O)(O)OC[C@H]3O[C@@H](n4ccc(N)nc4=O)[C@H](O)[C@@H]3OP(=O)(O)OC[C@H]3O[C@@H](n4cc(C)c(=O)[nH]c4=O)C[C@@H]3OP(=O)(O)OC[C@H]3O[C@@H](n4cc(C)c(=O)[nH]c4=O)C[C@@H]3OP(=O)(O)OC[C@H]3O[C@@H](n4cc(C)c(=O)[nH]c4=O)C[C@@H]3OP(=O)(O)OC[C@H]3O[C@@H](n4cnc5c(=O)[nH]c(N)nc54)[C@H](O)[C@@H]3OP(=O)(O)OC[C@H]3O[C@@H](n4cnc5c(N)ncnc54)[C@H](O)[C@@H]3OP(=O)(O)OC[C@H]3O[C@@H](n4cc(C)c(=O)[nH]c4=O)C[C@@H]3OP(=O)(O)OC[C@H]3O[C@@H](n4cc(C)c(=O)[nH]c4=O)C[C@@H]3OP(=O)(O)OC[C@H]3O[C@@H](n4cnc5c(N)ncnc54)[C@H](O)[C@@H]3OP(=O)(O)OC[C@H]3O[C@@H](n4cnc5c(N)ncnc54)[C@H](O)[C@@H]3OP(=O)(O)OC[C@H]3O[C@@H](n4ccc(N)nc4=O)[C@H](O)[C@@H]3OP(=O)(O)OC[C@H]3O[C@@H](n4cnc5c(=O)[nH]c(N)nc54)[C@H](O)[C@@H]3OP(=O)(O)OC[C@H]3O[C@@H](n4ccc(N)nc4=O)[C@H](O)[C@@H]3OP(=O)(O)OC[C@H]3O[C@@H](n4ccc(N)nc4=O)[C@H](O)[C@@H]3OP(=O)(O)O)[C@@H](CO)O2)c(=O)[nH]c1=O	55.8			
CSCCc1nc(N)nc2c1ncn2C[C@H]1C[C@H](OP(=O)(O)OC[C@H]2O[C@@H](n3cc(C)c(=O)[nH]c3=O)C[C@@H]2OP(=O)(O)OC[C@H]2O[C@@H](n3cc(C)c(=O)[nH]c3=O)C[C@@H]2OP(=O)(O)OC[C@H]2O[C@@H](n3ccc(N)nc3=O)[C@H](O)[C@@H]2OP(=O)(O)OC[C@H]2O[C@@H](n3cc(C)c(=O)[nH]c3=O)C[C@@H]2OP(=O)(O)OC[C@H]2O[C@@H](n3ccc(N)nc3=O)[C@H](O)[C@@H]2OP(=O)(O)OC[C@H]2O[C@@H](n3ccc(N)nc3=O)[C@H](O)[C@@H]2OP(=O)(O)OC[C@H]2O[C@@H](n3cc(C)c(=O)[nH]c3=O)C[C@@H]2OP(=O)(O)OC[C@H]2O[C@@H](n3cc(C)c(=O)[nH]c3=O)C[C@@H]2OP(=O)(O)OC[C@H]2O[C@@H](n3cc(C)c(=O)[nH]c3=O)C[C@@H]2OP(=O)(O)OC[C@H]2O[C@@H](n3ccc(N)nc3=O)[C@H](O)[C@@H]2OP(=O)(O)OC[C@H]2O[C@@H](n3cc(C)c(=O)[nH]c3=O)C[C@@H]2OP(=O)(O)O)[C@@H](COP(=O)(O)O[C@H]2C[C@H](n3cc(C)c(=O)[nH]c3=O)O[C@@H]2COP(=O)(O)O[C@H]2C[C@H](n3cc(C)c(=O)[nH]c3=O)O[C@@H]2COP(=O)(O)O[C@H]2C[C@H](n3cc(C)c(=O)[nH]c3=O)O[C@@H]2COP(=O)(O)O[C@H]2[C@@H](O)[C@H](n3ccc(N)nc3=O)O[C@@H]2CO)O1			inactive	inactive

Reference: ChEMBL document CHEMBL1157100, “The alkyl-connected 2-amino-6-vinylpurine (AVP) crosslinking agent for improved selectivity to the cytosine base in RNA” (Bioorg Med Chem, 2010)
